Measurements: ChEMBL document CHEMBL4373686, “Methyl sulfonamide substituents improve the pharmacokinetic properties of bicyclic 2-pyridone based Chlamydia trachomatis inhibitors” (Medchemcomm, 2019)
In brackets after ≈: the same amount, converted by molar mass. Activity calls are given as the source filed them. No cut-off for these calls is given here.

Tested on: not listed separately
Assay: Clearance in C3H/HeOuJ mouse at 0.9 mg/kg, iv measured upto 24 hrs
Type: ADME, organism-based
Conditions: in vivo
Method in brief: (§1)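 Female C3H mice, three per dose and route; IV as 50 μL tail-vein injection in PBS with 10% cremophor, 5% EtOH, 4% DMSO; PO as 100 μL gavage in lipid-vehicle/water emulsion. Tail-vein blood at 10 min (IV) and 0.5–24 h; acetonitrile mixed, methanol extracted, LC-MS/MS against spiked blank blood standards; non-compartmental analysis, errors as SD.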

| CL [L/h] | Compound |
| --- | --- |
| 0.04 | COc1c(Cc2cccc(C)c2C)cc(=O)n2c1SCC2C(=O)Nc1cc(C)cc(F)c1 (racemic) |

Tested on: not listed separately
Assay: Toxicity in C3H/HeJ mouse infected with Chlamydia trachomatis serovar D/ATCC VR-885 assessed as vital signs at 10 mg/kg, po BID administered 21 consecutive days
Type: organism-based
Conditions: in vivo, in the assay text read “7 consecutive days” for “21 consecutive days”
Method in brief: (§2)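 Female C3H/HeJ mice given 2.4 mg medroxyprogesterone acetate s.c. 10 and 3 days before intravaginal infection (5000 CFU). Nine mice dosed by gavage 100 μL of 2.33 mg/mL emulsion, twice daily; vehicle and doxycycline groups. Vaginal swabs on days 2–21 titrated on HeLa cells, immunostained, counted by automated microscopy.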

| Compound | Activity |
| --- | --- |
| CS(=O)(=O)Nc1c(Cc2cccc3ccccc23)cc(=O)n2c1SCC2C(=O)Nc1ccccc1 (racemic) | Non-Toxic |

Tested on: not listed separately
Assay: AUC (0 to infinity) in C3H/HeOuJ mouse at 1 mg/kg, iv measured upto 24 hrs
Conditions: in vivo

| AUC [µM·h] | Compound |
| --- | --- |
| 4.8 | CS(=O)(=O)Nc1c(Cc2cccc3ccccc23)cc(=O)n2c1SCC2C(=O)Nc1ccccc1 (racemic) |

Tested on: not listed separately
Assay: AUC (0 to infinity) in C3H/HeOuJ mouse at 10 mg/kg, po measured upto 24 hrs
Conditions: in vivo

| AUC [µM·h] | Compound |
| --- | --- |
| 20.3 | CS(=O)(=O)Nc1c(Cc2cccc3ccccc23)cc(=O)n2c1SCC2C(=O)Nc1ccccc1 (racemic) |

Tested on: not listed separately
Assay: Cmax in C3H/HeJ mouse at 10 mg/kg, po measured upto 24 hrs
Type: ADME, organism-based
Set-up: dose 10 mg/kg, route oral
Conditions: in vivo
Method in brief: as §1

| Cmax [nM] | Compound |
| --- | --- |
| 3700 | CS(=O)(=O)Nc1c(Cc2cccc3ccccc23)cc(=O)n2c1SCC2C(=O)Nc1ccccc1 (racemic) |

Tested on: not listed separately
Assay: Cmax in C3H/HeOuJ mouse at 1 mg/kg, iv measured upto 24 hrs
Conditions: in vivo

| Cmax [nM] | Compound |
| --- | --- |
| 1700 | CS(=O)(=O)Nc1c(Cc2cccc3ccccc23)cc(=O)n2c1SCC2C(=O)Nc1ccccc1 (racemic) |

Tested on: not listed separately
Assay: Intrinsic clearance in mouse liver microsomes at 1 uM incubated for 5 to 60 mins in presence of NADPH by LC-MS/MS analysis
Type: ADME, Microsome
Conditions: not given
Method in brief: (§3)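 Liver microsomes 0.5 mg/ml, compound 1 μM in 100 mM phosphate pH 7.4; started with 1 mM NADPH (final). Sampled 0–60 min, quenched in cold acetonitrile, parent remaining by LC-MS/MS; ln % remaining versus time fitted by linear regression.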

| CLH [µL/min/mg] | Compound |
| --- | --- |
| 440 | COc1c(Cc2cccc(C)c2C)cc(=O)n2c1SCC2C(=O)Nc1cc(C)cc(F)c1 (racemic) |
| 59 | CS(=O)(=O)Nc1c(Cc2cccc3ccccc23)cc(=O)n2c1SCC2C(=O)Nc1ccccc1 (racemic) |

Tested on: not listed separately
Assay: Solubility of compound in PBS at 0.2 to 0.5 mg after 48 hrs by LC-MS/MS based shake flask method
Type: physicochemical
Conditions: not given

| solubility thermodynamic at 48 h [µM] | Compound |
| --- | --- |
| 0.32 (≈ 0.145 µg/mL) | COc1c(Cc2cccc(C)c2C)cc(=O)n2c1SCC2C(=O)Nc1cc(C)cc(F)c1 (racemic) |
| 1.3 (≈ 0.657 µg/mL) | CS(=O)(=O)Nc1c(Cc2cccc3ccccc23)cc(=O)n2c1SCC2C(=O)Nc1ccccc1 (racemic) |

Tested on: not listed separately
Assay: Oral bioavailability in C3H/HeOuJ mouse at 10 mg/kg measured upto 24 hrs
Conditions: in vivo

| F [%] | Compound |
| --- | --- |
| 41 | CS(=O)(=O)Nc1c(Cc2cccc3ccccc23)cc(=O)n2c1SCC2C(=O)Nc1ccccc1 (racemic) |

Tested on: not listed separately
Assay: Efflux ratio of apparent permeability in human Caco2 cells at 1 uM after 15 to 60 mins by LC-MS/MS analysis
Type: ADME, cell-based
Conditions: caco-2, 1 µM
Method in brief: (§4)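 Caco-2 monolayers (passage 94–105) used on day 21 on filter supports; 1 μM donor solution applied apical or basolateral, pH 7.4 both chambers, 37 °C, 500 rpm stirring. Receiver sampled at 15, 30, 60 min, donor at 60 min for mass balance; LC-MS/MS with warfarin internal standard.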

| Ratio | Compound |
| --- | --- |
| 3.2 | COc1c(Cc2cccc(C)c2C)cc(=O)n2c1SCC2C(=O)Nc1cc(C)cc(F)c1 (racemic) |
| 2 | CS(=O)(=O)Nc1c(Cc2cccc3ccccc23)cc(=O)n2c1SCC2C(=O)Nc1ccccc1 (racemic) |

Tested on: not listed separately
Assay: Half life in C3H/HeOuJ mouse at 10 mg/kg, po measured upto 24 hrs
Conditions: in vivo

| t1/2 [h] | Compound |
| --- | --- |
| 2.6 | CS(=O)(=O)Nc1c(Cc2cccc3ccccc23)cc(=O)n2c1SCC2C(=O)Nc1ccccc1 (racemic) |

Tested on: not listed separately
Assay: Volume of distribution at steady state in C3H/HeJ mouse at 1 mg/kg, iv measured upto 24 hrs
Type: ADME, organism-based
Conditions: in vivo
Method in brief: as §1

| Vdss [L/kg] | Compound |
| --- | --- |
| 0.62 | CS(=O)(=O)Nc1c(Cc2cccc3ccccc23)cc(=O)n2c1SCC2C(=O)Nc1ccccc1 (racemic) |

Tested on: not listed separately
Assay: Clearance in C3H/HeOuJ mouse at 1 mg/kg, iv measured upto 24 hrs
Conditions: in vivo

| CL [L/h] | Compound |
| --- | --- |
| 0.01 | CS(=O)(=O)Nc1c(Cc2cccc3ccccc23)cc(=O)n2c1SCC2C(=O)Nc1ccccc1 (racemic) |

Tested on: not listed separately
Assay: Half life in C3H/HeOuJ mouse at 0.9 mg/kg, iv measured upto 24 hrs
Type: ADME, organism-based
Conditions: in vivo
Method in brief: as §1

| t1/2 [h] | Compound |
| --- | --- |
| 1.2 | COc1c(Cc2cccc(C)c2C)cc(=O)n2c1SCC2C(=O)Nc1cc(C)cc(F)c1 (racemic) |

Tested on: not listed separately
Assay: Tmax in C3H/HeOuJ mouse at 10 mg/kg, po measured upto 24 hrs
Conditions: in vivo

| Tmax [h] | Compound |
| --- | --- |
| 1 | CS(=O)(=O)Nc1c(Cc2cccc3ccccc23)cc(=O)n2c1SCC2C(=O)Nc1ccccc1 (racemic) |

Tested on: not listed separately
Assay: Cmax in C3H/HeOuJ mouse at 0.9 mg/kg, iv measured upto 24 hrs
Type: ADME, organism-based
Set-up: dose 0.9 mg/kg, route intravenous
Conditions: in vivo
Method in brief: as §1

| Cmax [nM] | Compound |
| --- | --- |
| 410 | COc1c(Cc2cccc(C)c2C)cc(=O)n2c1SCC2C(=O)Nc1cc(C)cc(F)c1 (racemic) |

Tested on: HeLa 229
Assay: Cytotoxicity against human HeLa 229 cells assessed as cell viability at 10 uM after 48 hrs resazurin dye based fluorescence method relative to control
Conditions: hela 229, 48 h
Method in brief: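 HeLa cells in colorless DMEM with 10% FBS, compound in 0.5% DMSO for 48 h; resazurin added, 3 h at 37 °C, 5% CO2, dark; fluorescence ex 535/em 595 nm; triplicate wells as percent of DMSO control.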

| Compound | Activity [%] |
| --- | --- |
| COc1c(Cc2cccc(C)c2C)cc(=O)n2c1SCC2C(=O)Nc1cc(C)cc(F)c1 (racemic) | 90 |
| CS(=O)(=O)Nc1c(Cc2cccc3ccccc23)cc(=O)n2c1SCC2C(=O)Nc1ccccc1 (racemic) | 94 |

Tested on: not listed separately
Assay: Volume of distribution at steady state in C3H/HeJ mouse at 0.9 mg/kg, iv measured upto 24 hrs
Conditions: in vivo

| Vdss [L/kg] | Compound |
| --- | --- |
| 1.1 | COc1c(Cc2cccc(C)c2C)cc(=O)n2c1SCC2C(=O)Nc1cc(C)cc(F)c1 (racemic) |

Tested on: Chlamydia trachomatis
Assay: (§5) Antibacterial activity against Chlamydia trachomatis 434/Bu serovar L2/ATCC VR-902B in HeLa 229 cells infected with cell lysates from 48 hrs at 1 uM compound treated HeLa 229 cells with Chlamydia trachomatis infection assessed as inhibition of reinfection and measured after 48 hrs post re-infection by DAPI staining based arrayscan automated microscopic method relative to control
Type: functional, organism-based
Conditions: not given
Method in brief: (§6)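 HeLa 229 cells infected with C. trachomatis L2 EBs at MOI 0.3–0.5; compound added in RPMI 1 h post infection; 44–48 h, then water lysis. 10-fold serial dilutions of lysate reinfect fresh HeLa; 44–46 h, methanol fixed, anti-Chlamydia/FITC antibody plus DAPI stain, IFUs counted by automated microscopy; % IFU versus DMSO control; three independent experiments, duplicates.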

| Compound | inhibition [%] |
| --- | --- |
| COc1c(Cc2cccc(C)c2C)cc(=O)n2c1SCC2C(=O)Nc1cc(C)cc(F)c1 (racemic) | 77 |
| CS(=O)(=O)Nc1c(Cc2cccc3ccccc23)cc(=O)n2c1SCC2C(=O)Nc1ccccc1 (racemic) | 23 |

Tested on: not listed separately
Assay: Intrinsic clearance in human liver microsomes at 1 uM incubated for 5 to 60 mins in presence of NADPH by LC-MS/MS analysis
Type: ADME, Microsome
Conditions: not given
Method in brief: as §3

| CLH [µL/min/mg] | Compound |
| --- | --- |
| 184 | COc1c(Cc2cccc(C)c2C)cc(=O)n2c1SCC2C(=O)Nc1cc(C)cc(F)c1 (racemic) |
| 39 | CS(=O)(=O)Nc1c(Cc2cccc3ccccc23)cc(=O)n2c1SCC2C(=O)Nc1ccccc1 (racemic) |

Tested on: not listed separately
Assay: Half life in C3H/HeJ mouse at 1 mg/kg, iv measured upto 24 hrs
Type: ADME, organism-based
Conditions: in vivo
Method in brief: as §1

| t1/2 [h] | Compound |
| --- | --- |
| 5.3 | CS(=O)(=O)Nc1c(Cc2cccc3ccccc23)cc(=O)n2c1SCC2C(=O)Nc1ccccc1 (racemic) |

Tested on: Chlamydia trachomatis
Assay: as §5, with “2.5” for “1”
Type: functional, organism-based
Conditions: not given
Method in brief: as §6

| Compound | inhibition [%] |
| --- | --- |
| COc1c(Cc2cccc(C)c2C)cc(=O)n2c1SCC2C(=O)Nc1cc(C)cc(F)c1 (racemic) | 95 |
| CS(=O)(=O)Nc1c(Cc2cccc3ccccc23)cc(=O)n2c1SCC2C(=O)Nc1ccccc1 (racemic) | 89 |

Tested on: not listed separately
Assay: Apparent permeability from apical to basolateral side in human Caco2 cells at 1 uM after 15 to 60 mins by LC-MS/MS analysis
Type: ADME, cell-based
Conditions: caco-2, 1 µM
Method in brief: as §4

| Papp [×10⁻⁶ cm/s] | Compound |
| --- | --- |
| 2.1 | COc1c(Cc2cccc(C)c2C)cc(=O)n2c1SCC2C(=O)Nc1cc(C)cc(F)c1 (racemic) |
| 30 | CS(=O)(=O)Nc1c(Cc2cccc3ccccc23)cc(=O)n2c1SCC2C(=O)Nc1ccccc1 (racemic) |

Tested on: not listed separately
Assay: Fraction unbound in CD-1 mouse plasma at 10 uM incubated for 4 hrs by LC-MS/MS-based equilibrium dialysis method
Type: ADME, cell-free
Conditions: not given
Method in brief: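 Rapid equilibrium dialysis: 10% CD-1 mouse plasma in isotonic buffer spiked to 10 μM compound, 1% DMSO final, against phosphate buffer pH 7.4; 37 °C, 900 rpm, 4 h. Matrix-matched samples precipitated with methanol, LC-MS/MS; fu corrected for plasma dilution.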

| Fu [%] | Compound |
| --- | --- |
| 0.1 | COc1c(Cc2cccc(C)c2C)cc(=O)n2c1SCC2C(=O)Nc1cc(C)cc(F)c1 (racemic) |
| 0.39 | CS(=O)(=O)Nc1c(Cc2cccc3ccccc23)cc(=O)n2c1SCC2C(=O)Nc1ccccc1 (racemic) |

Tested on: not listed separately
Assay: AUC (0 to infinity) C3H/HeOuJ mouse at 0.9 mg/kg, iv measured upto 24 hrs
Type: ADME, organism-based
Set-up: dose 0.9 mg/kg, route intravenous, time infinity
Conditions: in vivo
Method in brief: as §1

| AUC(0-inf) [µM·h] | Compound |
| --- | --- |
| 0.95 | COc1c(Cc2cccc(C)c2C)cc(=O)n2c1SCC2C(=O)Nc1cc(C)cc(F)c1 (racemic) |

Tested on: Chlamydia trachomatis
Assay: Antibacterial activity against Chlamydia trachomatis serovar D/ATCC VR-885 infected in C3H/HeJ mouse assessed as reduction in vaginal infection at 10 mg/kg, po BID administered 21 consecutive days by vaginal swab based immunostaining arrayscan automated microscopic method
Type: functional, organism-based
Conditions: in the assay text read “7 consecutive days” for “21 consecutive days”
Method in brief: as §2

| Compound | Activity |
| --- | --- |
| CS(=O)(=O)Nc1c(Cc2cccc3ccccc23)cc(=O)n2c1SCC2C(=O)Nc1ccccc1 (racemic) | inactive |
